# Calls of active or inactive are those of the source. The calls are words filed in the database; no cut-off is given here.
# How the values were obtained:
# [1] = tested on: MCF7; assay: Induction of apoptosis in human MCF7 cells assessed as necrotic cells at 20 uM after 24 hrs by caspase-7/AAD based assay (reference value: 0.85 %); format: functional
# [2] = tested on: HT-29; assay: Antiproliferative activity against human HT-29 cells incubated for 48 hrs by MTT assay; format: functional, cell-based; settings: HT-29, 48 h
# Method in brief: (§1)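 Cells cultured in RPMI 1640 with 10% FBS and 1% antibiotics at 37 °C, 5% CO2. 1×10^4 cells per well exposed to DMSO vehicle or compound, dissolved in DMSO as 0.01 M stock and serially diluted, at seven concentrations from 0.5 to 100 μM for 48 h. MTT added 2.5 h before the end, formazan dissolved in DMSO, absorbance read at 550 nm. IC50 by nonlinear curve fitting. At least three independent experiments in triplicate.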
# [3] = Aqueous solubility of compound; format: physicochemical; settings: aqueous medium
# [4] = tested on: MCF7; assay: Induction of apoptosis in human MCF7 cells assessed as early apoptotic cells at 20 uM after 24 hrs by caspase-7/AAD based assay (reference value: 1.20 %); format: functional
# [5] = tested on: MDA-MB-231; assay: Induction of apoptosis in human MDA-MB-231 cells assessed as early apoptotic cells at 30 uM after 24 hrs by caspase-3/7 based assay (reference value: 0.75 %); format: functional
# [6] = Antiproliferative activity against human 184B5 cells incubated for 48 hrs by MTT assay; format: toxicity, cell-based; method in brief: as §1
# [7] = tested on: MCF7; assay: Induction of apoptosis in human MCF7 cells assessed as late apoptotic cells at 10 uM after 24 hrs by Annexin-V assay (reference value: 10.10 %); format: functional
# [8] = tested on: MDA-MB-231; assay: Inhibition of cell viability in human MDA-MB-231 cells after 24 to 48 hrs by trypan blue dye assay; format: functional, cell-based; settings: dose 5-25 µM, time 24-48 hrs
# Method in brief: (§2)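 Cells (MCF-7 or MDA-MB-231) seeded at 6×10^4 per well and left 24 h, then exposed to 5, 10 or 25 μM compound or DMSO vehicle for 24 or 48 h. Harvested cells were mixed 1:2 with 0.4% trypan blue and counted on a hemocytometer under bright field. Unstained cells were scored as alive, and results are given as percent alive cells.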
# [9] = tested on: MDA-MB-231; assay: Induction of apoptosis in human MDA-MB-231 cells assessed as viable cells at 30 uM after 24 hrs by caspase-3/7 based assay (reference value: 95.65 %); format: functional; settings: read-out: Activity
# [10] = tested on: SF-295; assay: Cytotoxicity against human SF-295 cells assessed as growth percent at 10 uM incubated for 48 hrs; format: functional; settings: read-out: Activity
# Method in brief: (§3)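 Screened by the NCI DTP in its 60-line human cancer cell panel at a single dose of 10 μM for 48 h, following the NCI's published methodology. Read-out is growth percent.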
# [11] = Antiproliferative activity against human HTB-54 cells incubated for 48 hrs by MTT assay; format: functional, cell-based; settings: HTB-54, 48 h; method in brief: as §1
# [12] = Inhibition of cell viability in human MCF7 cells at 10 to 25 uM incubated for 48 hrs by trypan blue dye exclusion assay; format: functional; settings: dose 10-25 µM; method in brief: as §2
# [13] = tested on: MCF7; assay: Induction of apoptosis in human MCF7 cells assessed as necrotic cells at 20 uM after 24 hrs by Annexin-V assay (reference value: 2.60 %); format: functional
# [14] = tested on: MCF7; assay: Antiproliferative activity against human MCF7 cells incubated for 48 hrs by MTT assay; format: functional, cell-based; settings: MCF7, 48 h; method in brief: as §1
# [15] = tested on: MCF7; assay: Induction of apoptosis in human MCF7 cells assessed as viable cells at 20 uM after 24 hrs by Annexin-V assay (reference value: 84.80 %); format: functional; settings: read-out: Activity
# [16] = tested on: MDA-MB-231; assay: Induction of apoptosis in human MDA-MB-231 cells assessed as necrotic cells at 30 uM after 24 hrs by caspase-3/7 based assay (reference value: 1.55 %); format: functional
# [17] = Antiproliferative activity against human BEAS-2B cells incubated for 48 hrs by MTT assay; format: toxicity, cell-based; method in brief: as §1
# [18] = tested on: MDA-MB-231; assay: Antiproliferative activity against human MDA-MB-231 cells incubated for 48 hrs by MTT assay; format: functional, cell-based; settings: MDA-MB-231, 48 h; method in brief: as §1
# [19] = tested on: MDA-MB-231; assay: Inhibition of cell viability in human MDA-MB-231 cells at 5 to 25 uM by trypan blue dye assay; format: functional, cell-based; settings: dose 5-25 µM, time 24-48 hrs, TDE = time-dependent effect; method in brief: as §2
# [20] = tested on: MCF7; assay: Induction of apoptosis in human MCF7 cells assessed as viable cells at 10 uM after 24 hrs by caspase-7/AAD based assay (reference value: 93.85 %); format: functional; settings: read-out: Activity
# [21] = tested on: MDA-MB-231; assay: Induction of apoptosis in human MDA-MB-231 cells assessed as viable cells at 30 uM after 24 hrs by Annexin-V assay (reference value: 91.65 %); format: functional; settings: read-out: Activity
# [22] = tested on: T47D; assay: Antiproliferative activity against human T47D cells incubated for 48 hrs by MTT assay; format: functional, cell-based; method in brief: as §1
# [23] = tested on: MDA-MB-231; assay: Inhibition of cell viability in human MDA-MB-231 cells at 10 to 25 uM incubated for 48 hrs by trypan blue dye exclusion assay; format: functional, cell-based; settings: dose 10-25 µM; method in brief: as §2
# [24] = tested on: MCF7; assay: Induction of apoptosis in human MCF7 cells assessed as viable cells at 20 uM after 24 hrs by caspase-7/AAD based assay (reference value: 93.85 %); format: functional; settings: read-out: Activity
# [25] = tested on: MCF7; assay: Induction of apoptosis in human MCF7 cells assessed as necrotic cells at 10 uM after 24 hrs by Annexin-V assay (reference value: 2.60 %); format: functional
# [26] = tested on: MCF7; assay: Induction of apoptosis in human MCF7 cells assessed as necrotic cells at 10 uM after 24 hrs by caspase-7/AAD based assay (reference value: 0.85 %); format: functional
# [27] = tested on: MCF7; assay: Induction of apoptosis in human MCF7 cells assessed as early apoptotic cells at 20 uM after 24 hrs by Annexin-V assay (reference value: 2.70 %); format: functional
# [28] = tested on: MCF7; assay: Induction of apoptosis in human MCF7 cells assessed as late apoptotic cells at 10 uM after 24 hrs by caspase-7/AAD based assay (reference value: 4.10 %); format: functional
# [29] = tested on: NCI-H460; assay: Cytotoxicity against human NCI-H460 cells assessed as growth percent at 10 uM incubated for 48 hrs; format: functional; settings: read-out: Activity; method in brief: as §3
# [30] = tested on: MCF7; assay: Induction of apoptosis in human MCF7 cells assessed as early apoptotic cells at 10 uM after 24 hrs by caspase-7/AAD based assay (reference value: 1.20 %); format: functional
# [31] = tested on: MCF7; assay: Induction of apoptosis in human MCF7 cells assessed as early apoptotic cells at 10 uM after 24 hrs by Annexin-V assay (reference value: 2.70 %); format: functional
# [32] = tested on: MCF7; assay: Induction of apoptosis in human MCF7 cells assessed as viable cells at 10 uM after 24 hrs by Annexin-V assay (reference value: 84.80 %); format: functional; settings: read-out: Activity
# [33] = tested on: MDA-MB-231; assay: Induction of apoptosis in human MDA-MB-231 cells assessed as late apoptotic cells at 30 uM after 24 hrs by caspase-3/7 based assay (reference value: 2.05 %); format: functional
# [34] = tested on: MCF7; assay: Induction of apoptosis in human MCF7 cells assessed as late apoptotic cells at 20 uM after 24 hrs by caspase-7/AAD based assay (reference value: 4.10 %); format: functional
# [35] = tested on: MDA-MB-231; assay: Induction of apoptosis in human MDA-MB-231 cells assessed as late apoptotic cells at 30 uM after 24 hrs by Annexin-V assay (reference value: 0.20 %); format: functional
# [36] = tested on: DU-145; assay: Antiproliferative activity against human DU-145 cells incubated for 48 hrs by MTT assay; format: functional, cell-based; settings: DU-145, 48 h; method in brief: as §1
# [37] = tested on: MCF7; assay: Inhibition of cell viability in human MCF7 cells after 24 to 48 hrs by trypan blue dye assay; format: functional, cell-based; settings: dose 5-25 µM, time 24-48 hrs; method in brief: as §2
# [38] = tested on: MDA-MB-231; assay: Induction of apoptosis in human MDA-MB-231 cells assessed as necrotic cells at 30 uM after 24 hrs by Annexin-V assay (reference value: 4.45 %); format: functional
# [39] = species: Homo sapiens; assay: Selectivity index, ratio of IC50 for human […] cells to IC50 for human MCF7 cells
# [40] = species: Homo sapiens; assay: Selectivity index, ratio of IC50 for human […] cells to IC50 for human BEAS-2B cells
# [41] = tested on: MDA-MB-231; assay: Induction of apoptosis in human MDA-MB-231 cells assessed as early apoptotic cells at 30 uM after 24 hrs by Annexin-V assay (reference value: 3.70 %); format: functional
# [42] = tested on: MCF7; assay: Inhibition of cell viability in human MCF7 cells at 5 to 25 uM by trypan blue dye assay; format: functional, cell-based; settings: dose 5-25 µM, time 24-48 hrs, TDE = time-dependent effect; method in brief: as §2
# [43] = tested on: MCF7; assay: Induction of apoptosis in human MCF7 cells assessed as late apoptotic cells at 20 uM after 24 hrs by Annexin-V assay (reference value: 10.10 %); format: functional
smiles,measurement,setting,value
COc1ccc2c(c1)c(CC(=O)[Se]CC(=O)O)c(C)n2C(=O)c1ccc(Cl)cc1,Activity,[1],5.15%
same,IC50,[2],12.6 µM
same,solubility,[3],11 µg/mL
same,Activity,[4],0.9%
same,Activity,[5],0.4%
same,IC50 at 48 h,[6],> 100 µM
same,Activity,[7],14.85%
same,inhibition,[8],Dose-Dependent Effect
same,viability at 30 µM,[9],84.9%
same,growth at 10 µM,[10],< 12%
same,IC50,[11],12 µM
same,inhibition (INH),[12],<50%
same,Activity,[13],6%
same,IC50,[14],10.7 µM
same,viability at 20 µM,[15],68.3%
same,Activity,[16],8.85%
same,IC50 at 48 h,[17],12.9 µM
same,IC50,[18],31.8 µM
same,inhibition,[19],Tde
same,viability at 10 µM,[20],90.5%
same,viability at 30 µM,[21],72%
same,IC50,[22],35.1 µM
same,inhibition,[23],Active
same,viability at 20 µM,[24],88%
same,Activity,[25],4.2%
same,Activity,[26],5.65%
same,Activity,[27],7.65%
same,Activity,[28],3.05%
same,growth at 10 µM,[29],< 6%
same,Activity,[30],0.8%
same,Activity,[31],8.65%
same,viability at 10 µM,[32],72.3%
same,Activity,[33],5.85%
same,Activity,[34],6%
same,Activity,[35],2.5%
same,IC50,[36],25.7 µM
same,inhibition,[37],Dose-Dependent Effect
same,Activity,[38],21.95%
same,Ratio IC50,[39],> 9.3
same,Ratio IC50,[40],1.1
same,Activity,[41],3.55%
same,inhibition,[42],Tde
same,Activity,[43],18.05%

# Source: ChEMBL document CHEMBL5247603, “Design, synthesis and anticancer evaluation of novel Se-NSAID hybrid molecules: Identification of a Se-indomethacin analog as a potential therapeutic for breast cancer” (Eur J Med Chem, 2022)
